≈ marks a conversion by molar mass, not a printed value.

In data set [1] the test system is Hepatitis B virus. Briefly: Antiviral activity against HBV infected in human HepG2(2.2.15) cells assessed as inhibition of viral replication at 10 ug/ml […] relative to control. The class given is functional. As to conditions: HepG2 2.2.15, 48 h.
For data set [2], the system named is Hepatitis B virus. The experiment in a line: Antiviral activity against HBV infected in human HepG2(2.2.15) cells assessed as inhibition of viral replication after 2 days. As to conditions: HepG2 2.2.15, 48 h. Type of data set: functional, organism-based.
For a further data set, the system named is Hepatitis C virus. Briefly: Antiviral activity against HCV 1a infected in human HuH7 cells assessed as reduction of viral RNA level at 20 ug/ml […] by QRT-PCR analysis. Conditions: subtype 1a, Huh-7. The class given is functional, Hepacivirus hominis.
A short description of data set [3]: Cytotoxicity against human HuH7 cells after 2 days by XTT assay. The class given is cell-based, Huh-7. In short, it runs like this:
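Huh-7 cells seeded at 1 × 10⁵ cells/well, allowed to attach 6–8 h, then medium replaced with compound at 200, 100, 50, 10 and 1 µg/mL; DMSO control. Incubated 2 days at 37 °C, XTT reagent added for 4 h at 37 °C, absorbance read at 450–500 nm; CC50 reported.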
(Tetrazolium assays rely on reduction of a dye to a coloured formazan, in cell work by metabolically active cells.)

For data set [4], the system named is Duck hepatitis B virus. Briefly: Antiviral activity against DHBV infected in duck hepatocytes assessed as inhibition of viral DNA replication after 15 days. As to conditions: Hepatocyte, 360 h.
In data set [5] the test system is Duck hepatitis B virus. The experiment in a line: Antiviral activity against DHBV infected in duck hepatocytes assessed as inhibition of viral DNA replication at 10 ug/ml after 15 days relative to control. As to conditions: Hepatocyte, 360 h.
Data set [6] concerns Hepatitis B virus. Briefly: Antiviral activity against HBV infected in human HepG2(2.2.15) cells assessed as inhibition of viral replication at 5 ug/ml […] relative to control. Type of data set: functional. Conditions: HepG2 2.2.15, 48 h.
Data set [7] deals with Duck hepatitis B virus. Briefly: Antiviral activity against DHBV infected in duck hepatocytes assessed as inhibition of viral DNA replication at 1 ug/ml after 15 days relative to control. Conditions: Hepatocyte, 360 h.
Data set [8] deals with Duck hepatitis B virus. Briefly: Antiviral activity against DHBV infected in duck hepatocytes assessed as inhibition of viral DNA replication at 5 ug/ml after 15 days relative to control. Conditions: Hepatocyte, 360 h.
Data set [9] deals with Hepatitis B virus. Briefly: Antiviral activity against HBV infected in human HepG2(2.2.15) cells assessed as inhibition of viral replication at 0.5 to 1 ug/ml […] relative to control. Type of data set: functional.
For data set [10], the system named is Duck hepatitis B virus. Briefly: Antiviral activity against DHBV infected in duck hepatocytes assessed as inhibition of viral DNA replication at 0.5 to 1 ug/ml after 15 days relative to control.

A word on the inhibition: it is how much of the control response was suppressed. In general, EC50 refers to the concentration needed to bring the measured effect to its halfway point. Broadly, the CC50 is the concentration that lowers cell viability or growth by half. Turning to `O=c1[nH]c(=O)n([C@H]2C[C@@H](Cl)[C@@H](CO)O2)cc1F`, the inhibition at 10 µg/mL with Hepatitis B virus [1] and in the data set with Duck hepatitis B virus [5] was 50% in each case. Moreover, the EC50 in the data set with Hepatitis B virus [2] and in the data set with Duck hepatitis B virus [4] was 10 µg/mL (≈ 37.8 µM) in each case. For the same compound, the inhibition at 20 µg/mL with Hepatitis C virus amounted to 30%. The CC50 at 48 h in [3] is greater than 200 µg/mL.
`Cc1cn([C@H]2C[C@H](Cl)[C@@H](CO)O2)c(=O)[nH]c1=O`: the figures for the inhibition at 10 µg/mL with Hepatitis B virus [1] and in the data set with Duck hepatitis B virus [5] were 56% and 55%, respectively. Also, the EC50 with Hepatitis B virus [2] and in the data set on Duck hepatitis B virus [4] was 10 µg/mL (≈ 38.4 µM) each time. The inhibition at 20 µg/mL in the data set with Hepatitis C virus came out at 0%. The compound further registered a CC50 at 48 h in [3] greater than 200 µg/mL.
As to `O=c1[nH]c(=O)n([C@H]2C[C@H](Cl)[C@@H](CO)O2)cc1F`, the inhibition at 10 µg/mL with Hepatitis B virus [1] and in the data set with Duck hepatitis B virus [5] was 0% throughout. The inhibition at 20 µg/mL in the data set on Hepatitis C virus worked out at 0%. Also, the CC50 at 48 h in data set [3] is greater than 200 µg/mL.
As to `O=c1[nH]c(=O)n([C@H]2C[C@H](F)[C@@H](CO)O2)cc1F`, the inhibition at 10 µg/mL in the data set on Hepatitis B virus [1] and with Duck hepatitis B virus [5] was 0% throughout. In addition, the inhibition at 20 µg/mL in the data set on Hepatitis C virus stood at 28%. In data set [3], this compound returned a CC50 at 48 h greater than 100 µg/mL.
Take `O=c1[nH]c(=S)ccn1[C@H]1C[C@H](F)[C@@H](CO)O1`: the inhibition at 10 µg/mL with Hepatitis B virus [1] worked out at 20%; in the data set with Duck hepatitis B virus [5] it was 25%. In the data set with Hepatitis C virus, the inhibition at 20 µg/mL was 0%. Also, the CC50 at 48 h in data set [3] is greater than 100 µg/mL.
For `O=c1[nH]c(=O)n([C@H]2C[C@H](F)[C@@H](CO)O2)cc1C(F)(F)F`, in that order: 20%, 20%, 25% and greater than 100 µg/mL.
As to `CCc1cn([C@H]2C[C@H](F)[C@@H](CO)O2)c(=O)[nH]c1=O`, the inhibition at 10 µg/mL in the data set with Hepatitis B virus [1] and with Duck hepatitis B virus [5] was 0% each time. Also, the inhibition at 20 µg/mL in the data set on Hepatitis C virus was found to be 0%. For the same compound, the half-maximal cytotoxic concentration (CC50) at 48 h in data set [3] is greater than 200 µg/mL.
Take `O=c1[nH]c(=O)n([C@H]2C[C@H](F)[C@@H](CO)O2)cc1CO`: the inhibition at 10 µg/mL was found to be 58% with Hepatitis B virus [1] and 75% in the data set on Duck hepatitis B virus [5]. Further, the inhibition at 5 µg/mL in the data set on Hepatitis B virus [6] was 50%. The values for the EC50 in the data set on Hepatitis B virus [2] and in the data set on Duck hepatitis B virus [4] were 5 µg/mL (≈ 19.2 µM) and 1 µg/mL (≈ 3.84 µM), respectively. In addition, the inhibition at 20 µg/mL in the data set with Hepatitis C virus stood at 30%. Also, the half-maximal cytotoxic concentration (CC50) at 48 h in data set [3] was greater than 200 µg/mL. In the data set on Duck hepatitis B virus [7], the inhibition at 1 µg/mL stood at 50%.
As to `O=c1[nH]c(=O)n([C@H]2C[C@H](F)[C@@H](CO)O2)cc1O`, the inhibition at 10 µg/mL in the data set on Hepatitis B virus [1] and with Duck hepatitis B virus [5] was 0% throughout. Also, in the data set with Hepatitis C virus, the inhibition at 20 µg/mL was found to be 0%. For the same compound, in data set [3], the cytotoxic concentration (CC50) at 48 h was greater than 100 µg/mL.
Turning to `O=c1[nH]c(=S)c(F)cn1[C@H]1C[C@H](F)[C@@H](CO)O1`, the inhibition at 10 µg/mL with Hepatitis B virus [1] and with Duck hepatitis B virus [5] was 0% each time. For the same compound, the inhibition at 20 µg/mL in the data set with Hepatitis C virus is 0%. In data set [3], this compound showed a CC50 at 48 h greater than 100 µg/mL.
For the compound `O=c1ccn([C@@H]2O[C@H](CO)[C@@H](F)[C@H]2F)c(=O)[nH]1`, the inhibition at 10 µg/mL in the data set with Hepatitis B virus [1] and with Duck hepatitis B virus [5] was 0% in each case. Also, the inhibition at 20 µg/mL in the data set with Hepatitis C virus came to 0%. The same compound came in with a CC50 at 48 h in data set [3] greater than 200 µg/mL.
Turning to `Cc1cn([C@@H]2O[C@H](CO)[C@@H](F)[C@H]2F)c(=O)[nH]c1=O`, the inhibition at 10 µg/mL with Hepatitis B virus [1] and in the data set with Duck hepatitis B virus [5] was 0% throughout. The inhibition at 20 µg/mL with Hepatitis C virus was 0%. The CC50 at 48 h in data set [3] was greater than 100 µg/mL.
Regarding `O=c1[nH]c(=O)n([C@H]2C[C@H](F)[C@@H](CO)O2)cc1I`, the inhibition at 10 µg/mL was 60% in the data set on Hepatitis B virus [1] and 63% in the data set on Duck hepatitis B virus [5]. The inhibition at 5 µg/mL in the data set with Hepatitis B virus [6] and with Duck hepatitis B virus [8] was 50% each time. Further, the EC50 in the data set on Hepatitis B virus [2] and in the data set with Duck hepatitis B virus [4] was 5 µg/mL (≈ 14 µM) throughout. Moreover, in the data set on Hepatitis C virus, the inhibition at 20 µg/mL amounted to 40%. For the same compound, the CC50 at 48 h in data set [3] is less than 100 µg/mL.
`Nc1ccn([C@@H]2CS[C@H](CO)O2)c(=O)n1` [LAMIVUDINE]: the “inhibition (INH)” value with Hepatitis B virus [9] worked out at 88%; in the data set on Duck hepatitis B virus [10], 96%. Moreover, the concentration for a half-maximal effect (EC50) with Duck hepatitis B virus [4] is 0.05 µg/mL (≈ 0.218 µM).
With `NC(=O)c1ncn([C@@H]2O[C@H](CO)[C@@H](O)[C@H]2O)n1` [RIBAVIRIN], in the data set with Hepatitis C virus, the inhibition at 20 µg/mL worked out at 50%.

The values above are taken from ChEMBL document CHEMBL1268901, “Synthesis and in vitro antiviral activities of 3'-fluoro (or chloro) and 2',3'-difluoro 2',3'-dideoxynucleoside analogs against hepatitis B and C viruses” (Bioorg Med Chem, 2010).
